In brackets after ≈: the same amount, converted by molar mass.

Experimental findings from ChEMBL document CHEMBL4330104, “Synthesis, biological evaluations and computational studies of N-(3-(-2-(7-Chloroquinolin-2-yl)vinyl) benzylidene)anilines as fungal biofilm inhibitors” (Bioorg Med Chem Lett, 2019) are described below.

The subject of assay [1] is Escherichia coli. In words: Antibacterial activity against Escherichia coli NCIM 2256 after 24 hrs by two-fold serial dilution method. In kind it is functional. The following applies: NCIM 2256, 24 h. In short, it runs like this: (§1)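 Bacterial inocula taken from 24 h nutrient agar cultures at 37±1 °C, brought to […] with sterile saline, grown in nutrient broth. Compounds tested as two-fold serial dilutions at 400, 200, 100, 50, 25, 12.5, 6.25 and 3.13 µg/mL, with ciprofloxacin as reference. Incubation at 37±1 °C; MIC read after 24 h.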

For assay [2], the system named is Staphylococcus aureus. In words: Antibacterial activity against Staphylococcus aureus NCIM 2901 after 24 hrs by two-fold serial dilution method. The settings on record: NCIM 2901, 24 h. In kind it is functional. The method, boiled down: as §1
The test system of assay [3] is Pseudomonas aeruginosa. In words: Antibacterial activity against Pseudomonas aeruginosa NCIM 2036 after 24 hrs by two-fold serial dilution method. In kind it is functional. The following applies: NCIM 2036, 24 h. The method, boiled down:
as §1

The subject of assay [4] is Candida albicans. In words: Antifungal activity against Candida albicans NCIM 3471 after 48 to 72 hrs by SDA agar dilution method. In kind it is functional. The method, boiled down: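 CLSI agar method. Compounds dissolved in DMSO. C. albicans subcultured on Sabouraud dextrose agar at 25 °C for 72 h, suspended in sterile water at 10^5 cells/mL, and inoculated onto test, drug-free and DMSO control plates. Plates incubated at 25 °C. MIC taken as the lowest concentration that prevents macroscopically visible colonies, read at 48 h and 72 h.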
In general terms: In agar dilution the substance is mixed into plates at graded concentrations.

The subject of assay [5] is Bacillus subtilis. In words: Antibacterial activity against Bacillus subtilis NCIM 2063 after 24 hrs by two-fold serial dilution method. In kind it is functional. The following applies: NCIM 2063, 24 h. The method, boiled down: as §1
Assay [6] has as its system Candida albicans. In words: Antibiofilm activity against Candida albicans NCIM 3471 after 24 hrs by MTT assay. In kind it is functional, organism-based. The settings on record: NCIM 3471, 24 h. In short, it runs like this:
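Biofilms formed from C. albicans at 10^5 cells/well in RPMI, exposed to 0–100 µM compound (fluconazole reference) for 24 h at 30 °C. Wells washed with phosphate buffer, then MTT (1 µg/µL) added for 3 h in the dark. Formazan dissolved in DMSO, absorbance read at 575 nm. IC50 for 50% biofilm inhibition taken from the inhibition curve.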

Broadly, the MIC is the lowest concentration found to suppress growth. Higher therefore signals a need for much substance. As a reminder, the IC50 is the concentration at which inhibition is half-maximal. A higher IC50 goes with weaker potency. Take `O=[N+]([O-])c1cccc(/N=C/c2cccc(/C=C/c3ccc4ccc(Cl)cc4n3)c2)c1`: the minimal inhibitory concentration (MIC) turned out to be 185 µg/mL (≈ 447 µM) in assay [1]; 104 µg/mL (≈ 252 µM) in assay [2]; 190 µg/mL (≈ 459 µM) in assay [3]; 106 µg/mL (≈ 256 µM) in assay [4]; 17.4 µg/mL (≈ 42 µM) in assay [5]. This compound came in with an IC50 in assay [6] of 83.6 µM.

For `COc1ccc(/N=C/c2cccc(/C=C/c3ccc4ccc(Cl)cc4n3)c2)cc1`, the MIC came to 120 µg/mL (≈ 301 µM) in assay [1]; 94.8 µg/mL (≈ 238 µM) in assay [2]; 167 µg/mL (≈ 419 µM) in assay [3]; 105 µg/mL (≈ 263 µM) in assay [4]; 17.6 µg/mL (≈ 44.1 µM) in assay [5]. In assay [6], this compound yielded an IC50 of 97.5 µM.

On to `Clc1ccc(/N=C/c2cccc(/C=C/c3ccc4ccc(Cl)cc4n3)c2)cc1`, for which the MIC came out at 45 µg/mL (≈ 112 µM) in assay [1]; 170 µg/mL (≈ 422 µM) in assay [2]; 228 µg/mL (≈ 567 µM) in assay [3]; 94.2 µg/mL (≈ 234 µM) in assay [4]; 31.6 µg/mL (≈ 78.4 µM) in assay [5]. Also, 66.2 µM corresponded to half-maximal inhibition in assay [6] (IC50).

As to `Cc1ccc(/N=C/c2cccc(/C=C/c3ccc4ccc(Cl)cc4n3)c2)cc1`, the MIC in assay [1] was determined as 205 µg/mL (≈ 535 µM); in assay [2] it was 98.5 µg/mL (≈ 257 µM); in assay [3], 177 µg/mL (≈ 462 µM); in assay [4] it was 164 µg/mL (≈ 429 µM); in assay [5], 17 µg/mL (≈ 44.3 µM). This compound also showed an IC50 in assay [6] of 96.2 µM.

For the compound `FC(F)(F)c1cccc(/N=C/c2cccc(/C=C/c3ccc4ccc(Cl)cc4n3)c2)c1`, the MIC in assay [1] was found to be 102 µg/mL (≈ 233 µM); in assay [2], 71.3 µg/mL (≈ 163 µM); in assay [3], 142 µg/mL (≈ 325 µM); in assay [4], 191 µg/mL (≈ 437 µM); in assay [5] it was 33.4 µg/mL (≈ 76.5 µM). The compound also displayed a half-maximal inhibitory concentration (IC50) in assay [6] of 87.2 µM.

`Clc1ccc2ccc(/C=C/c3cccc(/C=N/c4ccccc4)c3)nc2c1`: the MIC in assay [1] amounted to 110 µg/mL (≈ 298 µM); in assay [2] it was 91.6 µg/mL (≈ 248 µM); in assay [3], 102 µg/mL (≈ 277 µM); in assay [4], 98.8 µg/mL (≈ 268 µM); in assay [5], 32.4 µg/mL (≈ 87.7 µM). The IC50 in assay [6] stood at 199 µM.

For the compound `Cc1ccccc1/N=C/c1cccc(/C=C/c2ccc3ccc(Cl)cc3n2)c1`, the MIC in assay [1] is 68.5 µg/mL (≈ 179 µM); in assay [2], 85.3 µg/mL (≈ 223 µM); in assay [3] it was 185 µg/mL (≈ 483 µM); in assay [4], 104 µg/mL (≈ 273 µM); in assay [5] it was 136 µg/mL (≈ 356 µM). This compound also yielded an IC50 in assay [6] of 166 µM.

Take `O=[N+]([O-])c1ccc(/N=C/c2cccc(/C=C/c3ccc4ccc(Cl)cc4n3)c2)cc1`: the MIC in assay [1] was 150 µg/mL (≈ 362 µM); in assay [2] it was 166 µg/mL (≈ 400 µM); in assay [3], 200 µg/mL (≈ 484 µM); in assay [4], 121 µg/mL (≈ 293 µM); in assay [5], 15.7 µg/mL (≈ 37.9 µM). In assay [6], this compound yielded a half-inhibitory concentration (IC50) of 92.1 µM.

As to `FC(F)(F)c1ccccc1/N=C/c1cccc(/C=C/c2ccc3ccc(Cl)cc3n2)c1`, the MIC in assay [1] amounted to 67.5 µg/mL (≈ 155 µM); in assay [2] it was 55.3 µg/mL (≈ 127 µM); in assay [3], 250 µg/mL (≈ 572 µM); in assay [4], 282 µg/mL (≈ 646 µM); in assay [5], 36.2 µg/mL (≈ 82.9 µM). The compound further showed an IC50 in assay [6] of 94.3 µM.

Turning to `FC(F)(F)c1ccc(/N=C/c2cccc(/C=C/c3ccc4ccc(Cl)cc4n3)c2)cc1`, the minimum inhibitory concentration (MIC) in assay [1] was found to be 84.5 µg/mL (≈ 193 µM); in assay [2] it was 89.7 µg/mL (≈ 205 µM); in assay [3], 91.5 µg/mL (≈ 209 µM); in assay [4], 174 µg/mL (≈ 399 µM); in assay [5], 37.7 µg/mL (≈ 86.2 µM). In assay [6], this compound showed an IC50 of 51.2 µM.

`O=C(O)c1cn(C2CC2)c2cc(N3CCNCC3)c(F)cc2c1=O` [CIPROFLOXACIN] yielded an MIC in assay [3] of 50 µg/mL (≈ 151 µM).

In assay [4], `OC(Cn1cncn1)(Cn1cncn1)c1ccc(F)cc1F` [FLUCONAZOLE] returned an MIC of 50 µg/mL (≈ 163 µM).
